# Measured values from ChEMBL document CHEMBL1132232, “7alpha-Iodo and 7alpha-fluoro steroids as androgen receptor-mediated imaging agents” (J Med Chem, 1999).
# Columns and labels:
# [1] = system: Rattus norvegicus; test: Distribution of tissue Radioactivity following Intravenous injection into castrated male rat muscle at 0.5 hours time; assay type: ADME, organism-based; conditions: in vivo
# Procedure, shortened: (§1)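 Male Sprague–Dawley rats, about 250 g, were castrated and injected the next day via the tail vein with 5.4 μCi (2.4 pmol) of 125I tracer in ethanol/saline (1:4). There were 5–6 rats per group. At 0.5, 1, 2 or 4 h, rats were ether-anesthetized and killed by exsanguination. Tissues were dissected, weighed and counted, giving % injected dose/g and prostate/blood ratios.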
# [2] = system: Rattus norvegicus; test: Distribution of tissue Radioactivity following Intravenous injection into castrated male rat muscle at 2 hours time; assay type: ADME, organism-based; conditions: in vivo; procedure, shortened: as §1
# [3] = system: Rattus norvegicus; test: Distribution of tissue Radioactivity following Intravenous injection into castrated male rat prostate/blood at 2 hours time; assay type: ADME, organism-based; conditions: other tissue; procedure, shortened: as §1
# [4] = system: Rattus norvegicus; test: Distribution of tissue Radioactivity following Intravenous injection into castrated male rat liver at 1 hour time; assay type: ADME, organism-based; conditions: in vivo; procedure, shortened: as §1
# [5] = system: Rattus norvegicus; test: Distribution of tissue Radioactivity following Intravenous injection into castrated male rat muscle at 4 hours time; assay type: ADME, organism-based; conditions: in vivo; procedure, shortened: as §1
# [6] = system: Rattus norvegicus; test: Distribution of tissue Radioactivity following Intravenous injection into castrated male rat muscle at 1 hour time; assay type: ADME, organism-based; conditions: in vivo; procedure, shortened: as §1
# [7] = system: Rattus norvegicus; test: Distribution of tissue Radioactivity following subcutaneous injection of […] of 5-alpha-DHT 15 min before the administration of the [125I]- tracer castrated male rat fat at 1 hour time; assay type: ADME, organism-based, Adipose tissue; conditions: in vivo, sc
# Procedure, shortened: (§2)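 Castrated male Sprague–Dawley rats, about 250 g, received 5α-DHT subcutaneously in propylene glycol/saline (3:2) 15 min before a tail-vein 125I tracer (5.4 μCi, 2.4 pmol, in ethanol/saline 1:4). There were 5–6 rats per group. At 1 h, rats were ether-anesthetized and exsanguinated. Tissues were weighed and counted as % injected dose/g, plus the prostate/blood ratio.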
# [8] = system: Rattus norvegicus; test: Distribution of tissue Radioactivity following subcutaneous injection of […] of 5-alpha-DHT 15 min before the administration of the [125I]- tracer castrated male rat muscle at 1 hour time; assay type: ADME, organism-based; conditions: in vivo, sc; procedure, shortened: as §2
# [9] = system: Rattus norvegicus; test: Distribution of tissue Radioactivity following Intravenous injection into castrated male rat thyroid at 0.5 hours time; assay type: ADME, organism-based, Thyroid gland; conditions: in vivo; procedure, shortened: as §1
# [10] = system: Rattus norvegicus; test: Distribution of tissue Radioactivity following Intravenous injection into castrated male rat spleen at 2 hours time; assay type: ADME, organism-based; conditions: in vivo; procedure, shortened: as §1
# [11] = system: Rattus norvegicus; test: Distribution of tissue Radioactivity following Intravenous injection into castrated male rat prostate at 1 hours time; assay type: ADME, organism-based, Prostate gland; conditions: in vivo; procedure, shortened: as §1
# [12] = system: Rattus norvegicus; test: Distribution of tissue Radioactivity following Intravenous injection into castrated male rat liver at 0.5 hours time; assay type: ADME, organism-based; conditions: in vivo; procedure, shortened: as §1
# [13] = system: Rattus norvegicus; test: Distribution of tissue Radioactivity following Intravenous injection into castrated male rat kidney at 0.5 hours time; assay type: ADME, organism-based; conditions: in vivo; procedure, shortened: as §1
# [14] = biological target: T1, Androgen receptor (Homo sapiens) (UniProt P10275); conditions: CV-1
# T1 sequence (whole entry): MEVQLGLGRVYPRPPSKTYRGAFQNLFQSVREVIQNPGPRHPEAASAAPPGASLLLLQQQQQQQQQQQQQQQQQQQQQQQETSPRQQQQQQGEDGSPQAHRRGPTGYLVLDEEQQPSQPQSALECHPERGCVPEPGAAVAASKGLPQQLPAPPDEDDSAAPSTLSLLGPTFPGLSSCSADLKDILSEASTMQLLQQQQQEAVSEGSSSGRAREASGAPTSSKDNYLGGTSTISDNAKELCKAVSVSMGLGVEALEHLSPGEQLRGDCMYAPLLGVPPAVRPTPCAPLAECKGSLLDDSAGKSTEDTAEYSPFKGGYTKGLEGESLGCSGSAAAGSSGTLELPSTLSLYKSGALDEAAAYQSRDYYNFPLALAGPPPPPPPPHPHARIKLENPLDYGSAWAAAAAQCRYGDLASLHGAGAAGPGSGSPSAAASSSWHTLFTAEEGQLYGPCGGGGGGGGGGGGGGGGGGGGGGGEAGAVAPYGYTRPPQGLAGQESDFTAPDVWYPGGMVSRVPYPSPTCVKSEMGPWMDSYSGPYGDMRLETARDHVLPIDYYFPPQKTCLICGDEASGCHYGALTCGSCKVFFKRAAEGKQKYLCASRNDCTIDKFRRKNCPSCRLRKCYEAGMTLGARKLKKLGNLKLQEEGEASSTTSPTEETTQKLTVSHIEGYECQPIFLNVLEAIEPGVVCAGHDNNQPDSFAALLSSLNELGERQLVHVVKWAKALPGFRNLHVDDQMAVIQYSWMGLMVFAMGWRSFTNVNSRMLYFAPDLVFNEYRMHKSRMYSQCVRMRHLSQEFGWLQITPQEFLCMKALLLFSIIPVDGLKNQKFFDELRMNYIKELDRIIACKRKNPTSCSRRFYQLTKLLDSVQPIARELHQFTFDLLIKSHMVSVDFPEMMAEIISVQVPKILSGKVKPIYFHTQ
# [15] = system: Rattus norvegicus; test: Distribution of tissue Radioactivity following Intravenous injection into castrated male rat kidney at 1 hour time; assay type: ADME, organism-based; conditions: in vivo; procedure, shortened: as §1
# [16] = system: Rattus norvegicus; test: Distribution of tissue Radioactivity following Intravenous injection into castrated male rat prostate at 0.5 hours time; assay type: ADME, organism-based, Prostate gland; conditions: in vivo; procedure, shortened: as §1
# [17] = system: Rattus norvegicus; test: Distribution of tissue Radioactivity following Intravenous injection into castrated male rat prostate at 4 hours time; assay type: ADME, organism-based, Prostate gland; conditions: in vivo; procedure, shortened: as §1
# [18] = system: Rattus norvegicus; test: Distribution of tissue Radioactivity following subcutaneous injection of […] of 5-alpha-DHT 15 min before the administration of the [125I]- tracer castrated male rat prostate/blood at 1 hour time; assay type: ADME, organism-based; conditions: in vivo, sc; procedure, shortened: as §2
# [19] = system: Rattus norvegicus; test: Distribution of tissue Radioactivity following Intravenous injection into castrated male rat lung at 1 hour time; assay type: ADME, organism-based; conditions: in vivo; procedure, shortened: as §1
# [20] = system: Rattus norvegicus; test: Distribution of tissue Radioactivity following Intravenous injection into castrated male rat thyroid at 2 hours time; assay type: ADME, organism-based, Thyroid gland; conditions: in vivo; procedure, shortened: as §1
# [21] = system: Rattus norvegicus; test: Distribution of tissue Radioactivity following Intravenous injection into castrated male rat kidney at 2 hours time; assay type: ADME, organism-based; conditions: in vivo; procedure, shortened: as §1
# [22] = system: Rattus norvegicus; test: Distribution of tissue radioactivity following subcutaneous injection of […] of 5-alpha-DHT 15 min before the administration of the [125I] tracer castrated male rat prostate 1 hour time; assay type: ADME, organism-based, Prostate gland; conditions: in vivo, sc
# [23] = system: Rattus norvegicus; test: Distribution of tissue Radioactivity following Intravenous injection into castrated male rat fat at 2 hours time; assay type: ADME, organism-based, Adipose tissue; conditions: in vivo; procedure, shortened: as §1
# [24] = system: Rattus norvegicus; test: Distribution of tissue Radioactivity following Intravenous injection into castrated male rat spleen at 4 hours time; assay type: ADME, organism-based; conditions: in vivo; procedure, shortened: as §1
# [25] = system: Rattus norvegicus; test: Distribution of tissue Radioactivity following Intravenous injection into castrated male rat blood at 1 hour time; assay type: ADME, organism-based; conditions: in vivo; procedure, shortened: as §1
# [26] = system: Rattus norvegicus; test: Distribution of tissue Radioactivity following subcutaneous injection of […] of 5-alpha-DHT 15 min before the administration of the [125I]- tracer castrated male rat thyroid at 1 hour time; assay type: ADME, organism-based, Thyroid gland; conditions: in vivo, sc
structure (smiles),measurement,setting,value
C[C@]12CCC(=O)CC1C[C@@H](I)[C@@H]1[C@@H]2CC[C@@]2(C)[C@H]1CC[C@]2(C)O (stereo partly specified),Biodistribution,[1],0.06%
same,Dose/g,[2],0.07%
same,Biodistribution,[3],1.43%
same,Biodistribution,[4],0.29%
same,Biodistribution,[5],0.07%
same,Dose/g,[6],0.07%
same,Biodistribution,[7],0.29%
same,Biodistribution,[8],0.08%
same,Biodistribution,[9],1.58%
same,Biodistribution,[10],0.15%
same,Dose/g,[11],0.39%
same,Dose/g,[12],0.31%
same,Biodistribution,[13],0.26%
same,RSA,[14],28
same,Dose/g,[15],0.27%
same,Biodistribution,[16],0.21%
same,Biodistribution,[17],0.44%
same,Dose/g,[18],0.66%
same,Biodistribution,[19],0.24%
same,Dose/g,[20],3.55%
same,Dose/g,[21],0.25%
same,Biodistribution,[22],0.23%
same,Dose/g,[23],0.2%
same,Dose/g,[24],0.17%
same,Biodistribution,[25],0.33%
same,Biodistribution,[26],3.55%
